Compound activity from PubChem BioAssay.
This is a sample that favours compounds with a hit; in the whole collection about 4.9% have one here.
NF-kB expr up – activators of NF-kB expression in neurons, primary screen, cell-based, HTS; fold change at 12.5 µM; human neuronal cells, NF-kB reporter expression; hits give high values; AID 1239, 2008; 1.6% of 190,000 active; in the data active means fold change above about 3.3
APP 5'UTR act – activators of APP 5'UTR luciferase reporter, primary screen, SH-SY5Y cells | SH-SY5Y APP 5'UTR luciferase reporter, luminescence; zero percent = DMSO vehicle wells | activation, % at 2 µM | 1% of 190,000 active | AID 1276, 2008;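 active means activation above a set limit, based on mean plus 3 SD of controls, cut at about 140% in these data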
STAT3 activator – IL-6 driven STAT3 reporter potentiators, primary screen, U3A cells, luciferase, luminescence, MLSCN library | IL-6 STAT3-luciferase reporter; 100% = signal with IL-6 EC80 alone | activation (% of control), % at 5.6 µM | 0.91% of 190,000 active | AID 871, 2007;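 active means activation above the screen-wide mean of compound activation plus 3 SD, cut at about 130% in these data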
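Test system: Human STAT1-deficient U3A cells with stable STAT3-luciferase reporter | Also added: Interleukin-6, 33 ng/mL | Timing: Compound pre-incubation 1 h before IL-6, then 6 h stimulation at 37 °C | Technique: Luciferase reporter luminescence | Read-out: Percent of IL-6-only median luminescence | Benchmarks: IL-6-only wells as 100% reference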
STAT3 inh – IL-6 driven STAT3 reporter inhibitors, primary screen, U3A cells, luciferase, luminescence, MLSCN library; IL-6 STAT3-luciferase reporter; host cell line lacks STAT1; inhibition, % at 5.5 µM; 0.89% of 190,000 active;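 active means inhibition above the mean inhibition across all screened compounds plus 3 SD, cut at about 44% in these data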
STAT1 blocker – STAT1 signaling inhibitors, primary screen, cell-based, HTS, luciferase reporter; AID 920, 2007; 0.35% of 200,000 active; NIH 3T3 STAT1-luciferase reporter, IFN-gamma, luminescence; inhibition, % at 5.5 µM;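 active means inhibition above a set limit, the mean inhibition across all tested compounds plus 3 SD, cut at about 34% in these data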
STAT1 activator – STAT1 signaling activators, primary screen, cell-based, HTS, luciferase reporter | NIH 3T3 STAT1-luciferase reporter, IFN-gamma, luminescence; 100% = IFN-gamma alone, no compound | activation (% of control), % at 5.5 µM | 2.6% of 200,000 active | AID 932, 2007;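 active means activation above the screen-wide mean activation plus 3 SD, cut at about 130% in these data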
Numbers stand for hits; – = inactive; · = not tested or not shown.

SMILES | NF-kB expr up | APP 5'UTR act | STAT3 activator | STAT3 inh | STAT1 blocker | STAT1 activator
N/C(=N\OC(=O)c1cccc(Cl)c1)c1ccncc1 | – | – | – | – | – | 141
Oc1ccc(C=Nc2cccc3ncccc23)c(O)c1 | – | – | – | – | – | –
O=C(CN(Cc1cccs1)C(=O)CCC(=O)Nc1ccccn1)NCc1ccccc1 | – | – | – | – | – | –
CN(C)/C=C/C(=O)c1cnc(-c2ccccc2)s1 | 3.8 | – | – | – | – | 131
O=C(Nc1ccc([N+](=O)[O-])cc1)c1ccccc1F | – | – | – | – | – | 138
c1ccc(-c2noc(CC3CCCCC3)n2)nc1 | – | – | – | – | – | 132.7
COc1cc(OC)cc(-c2ncc3ccccn23)c1 | – | – | – | – | – | –
CC(C)CC(=O)NC(=S)Nc1nc(-c2ccc(Cl)cc2)cs1 | – | – | – | – | – | –
CS(=O)(=O)N1CCN(c2ccc(NC(=O)c3ccc(Br)o3)cc2)CC1 | – | – | – | – | – | 130
O=C(/C=C/Nc1ccc([N+](=O)[O-])cc1)c1ccc(Br)cc1 | – | – | – | – | – | –
CCCCNC(=O)c1cc(-c2ccc(OC)cc2)on1 | 3.57 | – | – | – | – | –
O=C(CCc1nnc(-c2ccc3c(c2)OCO3)o1)NC(c1ccccn1)C(F)(F)F (configuration not stated) | · | – | – | – | – | –
O=c1c(Cc2c(F)cccc2Cl)c(O)ccn1CCCN1CCOCC1 | – | – | – | – | – | –
CCCN1CCC(=NNc2ccc(C(=O)O)cc2)CC1 | – | – | – | – | – | –
CCN1c2ccccc2-c2nc3ccccc3n2C1c1cccs1 (configuration not stated) | – | – | – | – | – | –
COc1cccc(-n2c(N)c(-c3nc4ccccc4[nH]3)sc2=S)c1 | – | – | – | – | – | –
COc1ccc(-c2cc(C3CCN(c4cc(Cl)nc(N)n4)CC3)[nH]n2)cc1 | – | – | – | – | – | –
COc1ccc2c(c1)CC/C2=N\NC(=O)c1ccccc1 | – | – | – | – | – | 130
CC1CN(C(=S)SCCN2Cc3ccccc3C2=O)CC(C)O1 (configuration not stated) | – | – | – | – | – | –
Cc1ccc(-c2ccc(C3C(C#N)=C(N)Oc4n[nH]c(C)c43)o2)cc1 (configuration not stated) | – | – | 135.7 | – | – | –
Cc1ccc(NC(=O)c2ccc(OC(=O)c3cc4ccccc4o3)cc2)cc1 | – | – | – | – | – | 134
CCOC(=O)c1sc(/N=C/c2c(O)ccc3ccccc23)cc1C | – | – | – | – | – | –
COC(=O)c1ccc(NC(=O)CCN2CCCCC2)cc1 | – | – | – | – | – | –
Cc1ccc(OCC(=O)N/N=C/C=C/c2ccco2)cc1C | – | – | – | – | – | –
CCN(CC)c1ccc(C=C(c2nnnn2-c2ccc(C)cc2)c2nnnn2-c2ccc(C)cc2)cc1 | – | – | – | – | – | –
SMILES | NF-kB expr up | APP 5'UTR act | STAT3 activator | STAT3 inh | STAT1 blocker | STAT1 activator
CC1CCCCN1C(=O)C1CC(c2ccc(F)cc2)=NO1 (configuration not stated) | – | – | – | – | – | 136.2
CC(C)=CC(=O)Nc1nnc(C(C)C)s1 | – | – | – | – | – | 144.7
NC(=O)c1ccccc1-c1nc(-c2ccccc2)no1 | – | – | – | – | – | –
CCOC(=O)Cc1csc(NC(NC(=O)OCC)(C(=O)OCC)C(F)(F)F)n1 (configuration not stated) | – | – | – | – | – | –
CCOC(=O)c1cnc(SCc2ccc(C)cc2)nc1N | – | – | – | – | – | 140
Cc1ccc(N/C=C(/C#N)c2ccsc2)cc1 | – | – | – | – | – | 134
Cc1ccccc1Nc1nc(N)nc(COC(=O)c2cccn2C)n1 | – | – | – | – | – | 141
CCOc1ccc2c(c1)sc(=NC(=O)C1CC1)n2C | – | – | – | – | – | 150
Cc1cc(N(CCO)CCO)ccc1N=Nc1cc(F)ccc1F | – | – | – | – | – | 133.0
Cc1ccc2c(c1)C(c1ccccc1)N(C(=O)c1ccc(Br)o1)CC(=O)N2 (configuration not stated) | – | – | 135 | – | – | –
